Test results from ChEMBL document CHEMBL1255506, “Discovery of quinolines as selective glucocorticoid receptor agonists” (Bioorg Med Chem Lett, 2010).

These compounds were tested against T1, Mineralocorticoid receptor (Homo sapiens, UniProt P08235) (assay: Binding affinity to human recombinant mineralocorticoid receptor expressed in baculovirus infected Sf9 cells).
T1 sequence (P08235 whole entry): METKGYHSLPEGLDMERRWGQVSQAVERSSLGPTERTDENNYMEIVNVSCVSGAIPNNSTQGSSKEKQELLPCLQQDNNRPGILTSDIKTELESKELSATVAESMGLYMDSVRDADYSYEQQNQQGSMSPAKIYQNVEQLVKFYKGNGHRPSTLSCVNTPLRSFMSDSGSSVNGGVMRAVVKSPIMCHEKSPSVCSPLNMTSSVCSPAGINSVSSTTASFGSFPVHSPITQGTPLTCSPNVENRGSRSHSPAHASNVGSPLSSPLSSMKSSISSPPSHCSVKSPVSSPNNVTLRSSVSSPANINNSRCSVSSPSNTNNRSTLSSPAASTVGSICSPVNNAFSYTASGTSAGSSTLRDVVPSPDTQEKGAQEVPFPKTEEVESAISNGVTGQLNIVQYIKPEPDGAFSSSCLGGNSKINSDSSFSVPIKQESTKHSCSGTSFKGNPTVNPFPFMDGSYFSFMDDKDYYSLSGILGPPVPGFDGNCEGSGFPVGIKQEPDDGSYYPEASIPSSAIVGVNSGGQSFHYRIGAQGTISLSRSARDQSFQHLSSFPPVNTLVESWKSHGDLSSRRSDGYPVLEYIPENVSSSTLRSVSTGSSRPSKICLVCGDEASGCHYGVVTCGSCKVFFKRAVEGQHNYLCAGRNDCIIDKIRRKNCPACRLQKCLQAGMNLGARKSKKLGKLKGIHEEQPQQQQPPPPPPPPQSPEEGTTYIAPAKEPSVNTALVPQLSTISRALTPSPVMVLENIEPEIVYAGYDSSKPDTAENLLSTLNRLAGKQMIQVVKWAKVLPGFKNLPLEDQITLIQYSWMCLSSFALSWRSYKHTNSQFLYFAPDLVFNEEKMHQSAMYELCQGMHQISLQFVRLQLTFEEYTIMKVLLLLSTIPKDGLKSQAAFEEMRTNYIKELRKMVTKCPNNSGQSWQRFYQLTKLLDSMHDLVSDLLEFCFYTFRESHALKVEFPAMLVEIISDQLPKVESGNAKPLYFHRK
Outline: (§1)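 Extracts of Sf9 cells infected with recombinant baculovirus encoding the human receptor served as receptor source for competitive binding. Run in duplicate; pIC50 derived, value error stated as 0.2.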

Structure (SMILES)	IC50 [nM]
CC(C)(CC(O)(CNc1cccc2ncccc12)C(F)(F)F)c1cc(F)ccc1O (stereo unspecified)	> 1000
Cc1noc(=O)c2ccc(NC(=O)C(O)(CC(C)(C)c3cc(F)ccc3O)C(F)(F)F)cc12 (stereo unspecified)	1.26
COc1ccc(F)cc1C(C)(C)CC(O)(CNc1cccc2ncccc12)C(F)(F)F (stereo unspecified)	> 1000
Cc1ccc2c(NCC(O)(CC(C)(C)c3cc(F)ccc3O)C(F)(F)F)cccc2n1 (stereo unspecified)	> 1000
COc1ccc(F)cc1C(C)(C)CC(O)(CNc1cccc2ccccc12)C(F)(F)F (stereo unspecified)	> 1000

These compounds were tested against T2, Glucocorticoid receptor (Homo sapiens, UniProt P04150) (assay: Transrepression activity at glucocorticoid receptor-mediated antiinflammatory activity in human HeLa cells assessed as inhibition of TPA-induced collagenase promoter activity by luciferase reporter gene assay).
T2 sequence (P04150 whole entry): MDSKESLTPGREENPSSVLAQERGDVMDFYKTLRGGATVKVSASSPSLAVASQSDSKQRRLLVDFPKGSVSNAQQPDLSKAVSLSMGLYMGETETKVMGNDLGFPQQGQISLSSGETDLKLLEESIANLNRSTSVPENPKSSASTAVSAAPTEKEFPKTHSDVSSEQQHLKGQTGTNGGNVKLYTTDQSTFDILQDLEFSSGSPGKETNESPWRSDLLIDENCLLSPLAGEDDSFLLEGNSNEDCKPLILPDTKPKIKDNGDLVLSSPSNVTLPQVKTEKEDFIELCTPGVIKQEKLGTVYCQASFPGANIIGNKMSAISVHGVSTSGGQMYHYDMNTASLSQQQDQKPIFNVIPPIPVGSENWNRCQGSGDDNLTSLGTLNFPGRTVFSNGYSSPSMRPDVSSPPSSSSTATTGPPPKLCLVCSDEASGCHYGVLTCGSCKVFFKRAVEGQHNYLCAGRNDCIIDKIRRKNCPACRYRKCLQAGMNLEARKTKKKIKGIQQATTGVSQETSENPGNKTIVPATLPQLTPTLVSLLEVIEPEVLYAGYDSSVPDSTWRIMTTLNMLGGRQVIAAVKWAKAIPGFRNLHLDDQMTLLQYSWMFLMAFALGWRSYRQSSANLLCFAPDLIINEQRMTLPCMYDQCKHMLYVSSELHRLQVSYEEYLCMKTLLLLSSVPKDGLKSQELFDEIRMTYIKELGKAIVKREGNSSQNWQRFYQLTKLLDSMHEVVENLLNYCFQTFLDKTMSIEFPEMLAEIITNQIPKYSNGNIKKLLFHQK
Format: cell-based

Structure (SMILES)	IC50 [nM]
CC(C)(CC(O)(CNc1cccc2ncccc12)C(F)(F)F)c1cc(F)ccc1O (stereo unspecified)	6.31
Cc1noc(=O)c2ccc(NC(=O)C(O)(CC(C)(C)c3cc(F)ccc3O)C(F)(F)F)cc12 (stereo unspecified)	10
Cc1ccc2c(NCC(O)(CC(C)(C)c3cc(F)ccc3O)C(F)(F)F)cccc2n1 (stereo unspecified)	3.16

These compounds were tested against T3, Androgen receptor (Homo sapiens, UniProt P10275) (assay: Binding affinity to human recombinant androgen receptor expressed in baculovirus infected Sf9 cells).
T3 sequence (P10275 whole entry): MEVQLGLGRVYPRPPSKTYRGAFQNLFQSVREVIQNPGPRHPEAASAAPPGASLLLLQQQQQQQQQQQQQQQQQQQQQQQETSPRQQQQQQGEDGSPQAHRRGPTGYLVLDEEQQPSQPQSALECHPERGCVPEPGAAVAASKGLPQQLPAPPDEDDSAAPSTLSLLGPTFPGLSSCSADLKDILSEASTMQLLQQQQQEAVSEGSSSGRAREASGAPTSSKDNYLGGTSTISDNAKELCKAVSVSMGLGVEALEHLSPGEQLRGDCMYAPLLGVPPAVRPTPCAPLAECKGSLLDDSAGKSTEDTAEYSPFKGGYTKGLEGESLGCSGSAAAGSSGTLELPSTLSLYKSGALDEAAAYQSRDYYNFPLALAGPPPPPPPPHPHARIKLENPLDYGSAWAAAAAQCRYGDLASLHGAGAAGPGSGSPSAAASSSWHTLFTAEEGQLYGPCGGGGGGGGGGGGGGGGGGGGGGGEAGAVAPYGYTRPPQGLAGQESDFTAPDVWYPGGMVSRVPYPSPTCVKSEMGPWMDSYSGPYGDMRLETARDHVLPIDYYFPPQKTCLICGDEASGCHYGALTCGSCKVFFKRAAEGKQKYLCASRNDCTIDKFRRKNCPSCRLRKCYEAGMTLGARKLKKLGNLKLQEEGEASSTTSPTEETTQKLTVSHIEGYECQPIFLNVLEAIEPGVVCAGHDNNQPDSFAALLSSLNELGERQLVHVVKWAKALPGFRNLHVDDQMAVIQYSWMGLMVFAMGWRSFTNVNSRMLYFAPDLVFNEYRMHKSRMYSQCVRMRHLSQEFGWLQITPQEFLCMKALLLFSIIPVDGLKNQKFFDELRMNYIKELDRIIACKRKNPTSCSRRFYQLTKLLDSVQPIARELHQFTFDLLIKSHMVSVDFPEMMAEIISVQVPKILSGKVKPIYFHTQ

Structure (SMILES)	IC50 [nM]
CC(C)(CC(O)(CNc1cccc2ncccc12)C(F)(F)F)c1cc(F)ccc1O (stereo unspecified)	> 1000
Cc1noc(=O)c2ccc(NC(=O)C(O)(CC(C)(C)c3cc(F)ccc3O)C(F)(F)F)cc12 (stereo unspecified)	158
COc1ccc(F)cc1C(C)(C)CC(O)(CNc1cccc2ncccc12)C(F)(F)F (stereo unspecified)	> 1000
Cc1ccc2c(NCC(O)(CC(C)(C)c3cc(F)ccc3O)C(F)(F)F)cccc2n1 (stereo unspecified)	> 1000
COc1ccc(F)cc1C(C)(C)CC(O)(CNc1cccc2ccccc12)C(F)(F)F (stereo unspecified)	> 1000

What follows are compounds tested against T2, Glucocorticoid receptor (assay: Binding affinity to human recombinant glucocorticoid receptor expressed in baculovirus infected Sf9 cells).

Structure (SMILES)	IC50 [nM]
CC(C)(CC(O)(CNc1cccc2ncccc12)C(F)(F)F)c1cc(F)ccc1O (stereo unspecified)	1
Cc1noc(=O)c2ccc(NC(=O)C(O)(CC(C)(C)c3cc(F)ccc3O)C(F)(F)F)cc12 (stereo unspecified)	3.16
COc1ccc(F)cc1C(C)(C)CC(O)(CNc1cccc2ncccc12)C(F)(F)F (stereo unspecified)	20
Cc1ccc2c(NCC(O)(CC(C)(C)c3cc(F)ccc3O)C(F)(F)F)cccc2n1 (stereo unspecified)	6.31
COc1ccc(F)cc1C(C)(C)CC(O)(CNc1cccc2ccccc12)C(F)(F)F (stereo unspecified)	> 1000

These compounds were tested against T2, Glucocorticoid receptor (assay: Transrepression activity at glucocorticoid receptor-mediated antiinflammatory activity in human THP1 cells assessed as inhibition of LPS-induced IL-8 production).
Format: cell-based, THP-1

Structure (SMILES)	IC50 [nM]
CC(C)(CC(O)(CNc1cccc2ncccc12)C(F)(F)F)c1cc(F)ccc1O (stereo unspecified)	20
Cc1noc(=O)c2ccc(NC(=O)C(O)(CC(C)(C)c3cc(F)ccc3O)C(F)(F)F)cc12 (stereo unspecified)	50.1
COc1ccc(F)cc1C(C)(C)CC(O)(CNc1cccc2ncccc12)C(F)(F)F (stereo unspecified)	25.1
Cc1ccc2c(NCC(O)(CC(C)(C)c3cc(F)ccc3O)C(F)(F)F)cccc2n1 (stereo unspecified)	5.01

The compounds below were run against T2, Glucocorticoid receptor (assay: Transactivation activity at glucocorticoid receptor in human HeLa cells assessed as induction of MMTV promoter activity by luciferase reporter gene assay).
Format: cell-based

Structure (SMILES)	EC50 [nM]
CC(C)(CC(O)(CNc1cccc2ncccc12)C(F)(F)F)c1cc(F)ccc1O (stereo unspecified)	79.4
Cc1noc(=O)c2ccc(NC(=O)C(O)(CC(C)(C)c3cc(F)ccc3O)C(F)(F)F)cc12 (stereo unspecified)	25.1
Cc1ccc2c(NCC(O)(CC(C)(C)c3cc(F)ccc3O)C(F)(F)F)cccc2n1 (stereo unspecified)	12.6

Each compound was assayed against T4, Progesterone receptor (Homo sapiens, UniProt P06401) (assay: Binding affinity to human recombinant progesterone receptor expressed in baculovirus infected Sf9 cells).
T4 sequence (P06401 whole entry): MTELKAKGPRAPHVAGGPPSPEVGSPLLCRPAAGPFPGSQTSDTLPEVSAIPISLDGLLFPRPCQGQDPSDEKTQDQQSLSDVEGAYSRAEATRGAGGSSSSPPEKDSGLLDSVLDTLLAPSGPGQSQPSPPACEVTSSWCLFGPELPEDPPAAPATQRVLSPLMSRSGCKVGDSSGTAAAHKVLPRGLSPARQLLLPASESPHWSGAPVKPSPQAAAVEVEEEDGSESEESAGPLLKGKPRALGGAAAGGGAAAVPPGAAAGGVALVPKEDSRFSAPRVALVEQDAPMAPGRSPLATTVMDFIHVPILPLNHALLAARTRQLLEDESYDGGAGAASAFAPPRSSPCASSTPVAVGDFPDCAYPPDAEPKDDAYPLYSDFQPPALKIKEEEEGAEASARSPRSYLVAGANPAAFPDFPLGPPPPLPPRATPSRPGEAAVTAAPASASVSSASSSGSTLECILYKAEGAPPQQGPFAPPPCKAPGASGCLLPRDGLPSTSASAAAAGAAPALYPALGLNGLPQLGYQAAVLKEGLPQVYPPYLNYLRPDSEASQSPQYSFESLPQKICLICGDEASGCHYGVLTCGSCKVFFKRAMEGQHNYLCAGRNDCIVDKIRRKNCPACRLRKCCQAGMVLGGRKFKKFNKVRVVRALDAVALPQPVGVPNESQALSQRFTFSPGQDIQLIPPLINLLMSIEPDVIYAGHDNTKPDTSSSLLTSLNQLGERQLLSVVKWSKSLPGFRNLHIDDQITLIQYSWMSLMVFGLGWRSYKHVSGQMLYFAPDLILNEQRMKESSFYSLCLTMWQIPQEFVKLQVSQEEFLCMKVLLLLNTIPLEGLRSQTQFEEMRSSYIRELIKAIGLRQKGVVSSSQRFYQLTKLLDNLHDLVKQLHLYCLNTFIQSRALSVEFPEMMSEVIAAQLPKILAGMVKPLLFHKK
Outline: as §1

Structure (SMILES)	IC50 [nM]
CC(C)(CC(O)(CNc1cccc2ncccc12)C(F)(F)F)c1cc(F)ccc1O (stereo unspecified)	> 1000
Cc1noc(=O)c2ccc(NC(=O)C(O)(CC(C)(C)c3cc(F)ccc3O)C(F)(F)F)cc12 (stereo unspecified)	7.94
COc1ccc(F)cc1C(C)(C)CC(O)(CNc1cccc2ncccc12)C(F)(F)F (stereo unspecified)	1000
C[C@@H]1C[C@H]2[C@@H]3CCC4=CC(=O)C=C[C@]4(C)[C@@]3(F)[C@@H](O)C[C@]2(C)[C@@]1(O)C(=O)CO [DEXAMETHASONE]	> 1000
Cc1ccc2c(NCC(O)(CC(C)(C)c3cc(F)ccc3O)C(F)(F)F)cccc2n1 (stereo unspecified)	> 1000
COc1ccc(F)cc1C(C)(C)CC(O)(CNc1cccc2ccccc12)C(F)(F)F (stereo unspecified)	> 1000
